Source: PubChem (Sanford-Burnham Center for Chemical Genomics)
Diaph inh CS = diaphorase inhibition or chemical oxidation counter-screen. diaphorase resazurin-to-resorufin fluorescence, NADH, 16 min; bacterial (C. kluyveri) enzyme, not human. inhibition, % at 20 µM. 190,000 tested, 0.69% active. AID 1217;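 active means primary screen inhibition at 20 µM above a set limit, cut at about 50% in these data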;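 further: plate controls were DMSO with full reaction for no effect and wells lacking NADH for full effect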
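Detection: fluorescence of resorufin formed from resazurin, Ex 544/Em 590 nm; test system: Clostridium kluyveri diaphorase enzyme; amount: 0.14 U/mL diaphorase, enzyme working solution; times: 16-min room-temperature incubation before reading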
Diaphorase act = counter-screen for diaphorase-based assays: diaphorase activators and chemical reducers; activation factor at 20 µM; Diaphorase/resazurin coupled assay, resorufin fluorescence, 16 min; active compounds read high; 1 = vehicle wells, 0 = NADH-free wells; 190,000 tested, 0.005% active;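 active means diaphorase activity raised at least twofold by the compound at 20 µM; inactive means activation factor below 2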
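Measured by – red resorufin fluorescence at 544/590 nm excitation/emission · Test system – Clostridium kluyveri diaphorase, purified enzyme · Incubation – reaction time 16 min, room temperature · Buffer or medium – 50 mM HEPES pH 7.4 with 4.542 mM MgCl2, 0.005% Tween 20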
PMI act satM6P = activators of human phosphomannose isomerase at near-saturating mannose 6-phosphate; P34949; coupled PMI enzyme assay, resazurin fluorescence, 20 min; active compounds read high; 1 = untreated enzyme, 0 = substrate-free blank; activation factor at 20 µM; 190,000 tested, 0.34% active; AID 1216;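 active means activation factor of 2 or more at 20 µM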
Target sequence (P34949 whole entry, looked up): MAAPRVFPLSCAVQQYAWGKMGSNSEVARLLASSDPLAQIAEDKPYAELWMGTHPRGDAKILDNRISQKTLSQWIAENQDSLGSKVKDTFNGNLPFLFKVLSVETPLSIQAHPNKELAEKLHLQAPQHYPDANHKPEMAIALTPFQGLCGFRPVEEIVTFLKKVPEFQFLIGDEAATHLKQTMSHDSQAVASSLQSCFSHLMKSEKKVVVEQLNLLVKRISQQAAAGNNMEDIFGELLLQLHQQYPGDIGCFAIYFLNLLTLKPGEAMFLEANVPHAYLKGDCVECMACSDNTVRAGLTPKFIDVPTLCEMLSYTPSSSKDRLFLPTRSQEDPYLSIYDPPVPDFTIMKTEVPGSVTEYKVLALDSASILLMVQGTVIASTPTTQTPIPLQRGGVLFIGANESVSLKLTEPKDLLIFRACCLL
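Test system – human PMI in coupled enzyme assay · Timing – 20 min incubation at room temperature · Detection – Diaphorase-driven resazurin-to-resorufin fluorescence, excitation 544, emission 590 nm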
PMI act = increases human mannose-6-phosphate isomerase activity; 190,000 tested, 0.005% active; P34949; purified human PMI, coupled resazurin fluorescence, 20 min; active compounds read high; 1 = vehicle control, 0 substrate-free wells; activation factor at 20 µM; AID 1214;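 active means activation factor of 2 or more at 20 µM, relative to plate controls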
G6PDH CS = L. mesenteroides G6PDH inhibition counter-screen; Purified L. mesenteroides G6PDH, diaphorase/resazurin coupled fluorescence, 45 min; inhibition, % at 5 µM; 200,000 tested, 0.12% active; AID 1020; in the data active means inhibition above about 50%
Numbers without * were called inactive. A selection: hits, their analogues and other compounds. The true share with any hit is near 1.1%.

SMILES	Diaph inh CS	Diaphorase act	PMI act satM6P	PMI act	G6PDH CS
CN=c1scc(-c2ccc([N+](=O)[O-])cc2)n1/N=C/c1ccco1	2	1	1.1	1.3	1
COc1ccc(N2CSC3=C(C#N)C(c4ccc(OC)c(OC)c4)CC(=O)N3C2)c(OC)c1 (centres undefined)	58*	0.4	1.1	0.6	43
CC1CCC2(CC1)NC(=S)N(c1ccccc1)N2 (centres undefined)	-2	1	2.2*	1.9	6
CC1N(O)C(c2ccc(Cl)cc2Cl)N(O)C1(C)C (centres undefined)	2	1	2*	1.8	10
O=[N+]([O-])c1cc(S(=O)(=O)N2CCCCC2)ccc1NCCCN1CCOCC1	7	0.9	1	1	4
O=c1c(N2CCOCC2)coc2ccccc12	-27	1.3	2.8*	1.8	11
COc1cc(/C=N/Nc2ccc(Cl)c(C(=O)O)c2)ccc1OC(=O)c1cccs1	28	0.7	2.4*	1.6	-5
COC(=O)c1ccc2c(=O)n(-c3ccc(OC)cc3)c(=S)[nH]c2c1	21	0.8	1	1	-3
Cc1ccc(C)c(NC(=S)Nc2cccc3cnccc23)c1	55*	0.4	0.6	0.5	40
Nc1c(C(=O)O)sc2nc(-c3ccccc3)c3c(c12)CCCC3	15	0.9	2.2*	1.5	-8
Cc1ccc(C(=O)NC(=S)/C=C2\N(C)c3ccccc3C2(C)C)cc1	67*	0.3	0.8	0.7	1
CCCn1c(N)c(C(=S)NC(=O)C2CC2)c(=O)n(C)c1=O	52*	0.5	1	0.9	-10
N#Cc1c2ccc(OCC(N)=O)cc2n2ccccc12	70*	0.3	0.3	0.3	44
O=C1NC2(CCCCC2)NN1c1ccccc1	20	0.8	1	0.9	7
COc1cc(/C=C(\C#N)c2nn(CCO)c(N)c2C#N)cc(OC)c1OC	10	0.9	2.2*	1.6	2
Oc1ccc2[nH]ccc2c1	25	0.7	0.6	0.9	56*
Cc1ccc2cccnc2c1N	19	0.8	0.3	0.8	7
c1ccc(-c2nnc(CN3CCC4(CC3)OCCO4)o2)cc1	12	0.9	0.9	0.9	-11
Nc1nonc1-c1nc2ccccc2n1CC(=O)O	8	0.9	1	1	0
c1ccc(CCn2nnnc2CN2CCCc3ccccc32)cc1	12	0.9	2.1*	1	8
COc1cc(NS(C)(=O)=O)cc(OC)c1OC	12	0.9	1.1	1.1	8
CC1=C(C(=O)N2CCOCC2)C(c2c(F)cccc2F)NC(=O)N1 (centres undefined)	9	0.9	1	1	4
Cc1ccc2[nH]c(=O)c(C(c3nnnn3Cc3ccccc3)N3CCc4ccccc43)cc2c1 (centres undefined)	47	0.5	1	0.8	30
CC1=C(C#N)C(=O)NC(=O)/C1=C\c1ccc(-c2cc(C)c(C)cc2[N+](=O)[O-])o1	61*	0.4	0.5	1	28
CC(C)c1ccc(/C=N/Nc2ccc(C(=O)O)cc2)cc1	13	0.9	2.5*	1.8	9
SMILES	Diaph inh CS	Diaphorase act	PMI act satM6P	PMI act	G6PDH CS
O=C1Nc2ccccc2C12Nc1ccccc1-c1nc3ccccc3n12 (centres undefined)	39	0.6	1	1	0
O=C1CC(Nc2ccccc2)C(=O)N1c1ccc(N2CCOCC2)cc1 (centres undefined)	-6	1.1	1	1	0
Cn1c(=S)[nH]c(=O)c2ncc(=O)[nH]c21	-5	1.1	1.1	1.1	8
COc1ccc(-n2cccc2/C=C2\C(=N)N3N=C(c4ccco4)SC3=NC2=O)cc1	74*	0.3	1.1	1.2	-2
O=C(Nc1ccccc1)Nc1ccc(F)cc1F	7	0.9	1	0.9	3
CCN1CCc2c(sc(N)c2C#N)C1	11	0.9	1.1	1	-21
Cc1ccc(/C=C2\SC(=S)N(C3CCS(=O)(=O)C3)C2=O)cc1 (centres undefined)	-2	1	1	1.1	10
CCOC(=O)C1=C(C)N=C2c3ccccc3C(=O)C2C1c1ccc(Cl)cc1 (centres undefined)	11	0.9	1	0.9	3
COc1ccc(-n2c3c(cc(C(=O)NNc4ccccc4)c2=O)C(=O)CC(C)(C)C3)cc1	13	0.9	2.1*	1.7	7
Cc1cccc(C)c1NC(=O)CNC(=O)CCC(=O)c1cccs1	8	0.9	1	0.9	2
Cc1cc(-c2n[nH]c(=S)n2/N=C/c2cccc([N+](=O)[O-])c2)n[nH]1	62*	0.4	1	0.9	-2
Cc1cc(C)c2nc(SC3CCOC3=O)cc(C)c2c1 (centres undefined)	6	0.9	2.5*	1.5	5
Cn1c(=O)c2c(nc(N3CCc4ccccc4C3)n2C)n(C)c1=O	-14	1.1	1	1	19
O=C(CCc1nnc(CCCc2ccccc2)o1)NCC(F)(F)F	50*	0.5	0.9	0.8	10
Nc1ncnc(Oc2ccccc2F)c1[N+](=O)[O-]	5	0.9	1	1	4
N#Cc1c2n(c3c(=S)nc[nH]c13)CCCCC2	54*	0.5	1	0.9	4
CCCCOc1cccc(C(=O)NC(=S)Nc2ccc(Cl)c(C(=O)O)c2)c1	62*	0.4	1	1	1
Cc1ccc(C2SCCN2C(=O)c2ccc([N+](=O)[O-])cc2)cc1 (centres undefined)	19	0.8	0.9	0.9	10
Cc1c(NC(=S)N/N=C/C=C/c2ccc([N+](=O)[O-])cc2)c(=O)n(-c2ccccc2)n1C	21	0.8	2.1*	1.5	3
COc1ccc(Br)cc1C(=O)Nc1ccc(C(=O)O)cc1	92*	0.1	1.1	1.1	4
NC(=O)c1cc2ccccc2o/c1=N/NC(=O)c1cccs1	69*	0.3	1	0.9	2
COc1cc(C(=O)O/N=C2/C=CC(=O)C(C)=C2C)cc(OC)c1OC	33	0.7	0.3	0.6	4
O=C(CSc1ccc(-c2ccccn2)nn1)N1CCCC1	-5	1.1	1.2	1.2	10
